Experimental data taken from ChEMBL document CHEMBL1157946, “Sesquiterpene lactones as allelochemicals” (J Nat Prod, 2006).
Active and inactive are the calls of the source. The rule behind the calls is not given here.

Assays:
Lactuca sativa [1] = assay: Phytotoxicity against Lactuca sativa L. assessed as inhibition of root growth at 0.5 mM to 50 uM relative to control; assay type: functional, organism-based
Procedure, shortened: (§1)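 Seeds on filter paper in Petri dishes with 10^-2 M MES buffer, pH 6.0. Test concentrations 5×10^-4, 10^-4, 5×10^-5 and 10^-5 M, made by diluting DMSO solutions at 5 μL/mL buffer. Dishes sealed and kept at 25 °C in the dark: lettuce and tomato 5 days, onion 7 days. Plants frozen at -10 °C for 24 h before measurement. Root and shoot length recorded automatically and compared with buffer/DMSO control.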

Lactuca sativa [2] = assay: Phytotoxicity against Lactuca sativa L. assessed as inhibition of shoot growth at 0.5 mM to 50 uM relative to control; assay type: functional, organism-based; procedure, shortened: as §1
Solanum lycopersicum [3] = assay: Phytotoxicity against Lycopersicon esculentum Will assessed as inhibition of shoot development at 0.5 mM relative to control; assay type: functional; procedure, shortened: as §1
Allium cepa [4] = assay: Phytotoxicity against Allium cepa assessed as inhibition of root growth at 0.5 mM relative to control; assay type: functional; procedure, shortened: as §1
Triticum aestivum [5] = assay: Growth stimulation of Triticum aestivum L. cv. Duro at <1 mM after 24 hrs by coleoptile assay; assay type: functional, organism-based
Procedure, shortened: (§2)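 Etiolated wheat coleoptile sections (apical 2 mm discarded, next 4 mm used; cut under green safelight), tested at 10^-3 to 10^-6 M from DMSO stock (max 0.1% DMSO final) in phosphate–citrate buffer pH 5.6 with 2% sucrose. Five sections per tube, three tubes per dilution, duplicated. Tubes rotated at 0.25 rpm, 24 h, 22 °C, dark. Lengths from digitized images. Reported as % difference from parallel control; Welch's test.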

Triticum aestivum [6] = assay: Growth inhibition of Triticum aestivum L. cv. Duro at 1 mM after 24 hrs by coleoptile assay; assay type: functional, organism-based; procedure, shortened: as §2
Triticum aestivum [7] = assay: Growth inhibition of Triticum aestivum L. cv. Duro after 24 hrs by coleoptile assay; assay type: functional, organism-based; procedure, shortened: as §2
Triticum aestivum [8] = assay: Growth inhibition of Triticum aestivum L. cv. Duro at 1 uM after 24 hrs by coleoptile assay; assay type: functional; procedure, shortened: as §2
Solanum lycopersicum [9] = assay: Phytotoxicity against Lycopersicon esculentum Will assessed as inhibition of root growth at 0.5 mM to 50 uM relative to control; assay type: functional; procedure, shortened: as §1
Allium cepa [10] = assay: Phytotoxicity against Allium cepa assessed as inhibition of shoot growth at 0.5 mM relative to control; assay type: functional; procedure, shortened: as §1

C=C1C(=O)O[C@H]2/C=C(/CO)C(=O)/C=C/[C@@](C)(O)C[C@@H](OC(=O)/C(C)=C\C)[C@@H]12
Activity (Lactuca sativa [1]): Active
Activity (Lactuca sativa [2]): Active
inhibition at 500 µM (Solanum lycopersicum [3]): 20%
inhibition at 500 µM (Allium cepa [4]): 54%

C=C1C(=O)O[C@H]2[C@H]1[C@H](OC(=O)/C(C)=C\C)C[C@@]1(C)[C@H](O)C[C@H](O)C(=C)[C@@H]21
Activity (Triticum aestivum [5]): Active

C=C1C(=O)O[C@@H]2[C@H]3C(CO)=CC[C@H]3C(=C)CC[C@@H]12 [ANNUOLIDE A]
inhibition at 1000 µM (Triticum aestivum [6]): 90%
IC50 (Triticum aestivum [7]; Triticum aestivum, 24 h): 370 µM
inhibition at 1 µM (Triticum aestivum [8]): 35%

C=C1C(=O)O[C@@H]2/C=C(/CO)[C@@]3(O)CC[C@@](C)(C[C@@H](OC(=O)/C(C)=C\C)[C@@H]12)O3 [NIVEUSIN B]
inhibition at 1000 µM (Triticum aestivum [6]): 92%
inhibition at 500 µM (Solanum lycopersicum [3]): 20%

C=C1C(=O)O[C@H]2[C@H]1[C@H](OC(=O)/C(C)=C\C)C[C@]1(C)C=CC(=O)C(=C)[C@H]2O1 [HELIVYPOLIDE F]
Activity (Triticum aestivum [6]): Active
Activity (Lactuca sativa [1]): Active
Activity (Lactuca sativa [2]): Active
inhibition (INH) (Solanum lycopersicum [9]): 32%
inhibition at 500 µM (Solanum lycopersicum [3]): 20%
inhibition at 500 µM (Allium cepa [4]): 54%
inhibition at 500 µM (Allium cepa [10]): 20%

C=C1C(=O)O[C@@H]2[C@H]3C(C)=CC[C@H]3[C@](C)(O)C[C@@H](OC(=O)/C(C)=C\C)[C@@H]12
IC50 (Triticum aestivum [6]): 150 µM
inhibition at 1000 µM (Triticum aestivum [6]): 98%

C=C1C(=O)O[C@@H]2[C@H]3C(C)=C[C@H](O)[C@H]3[C@](C)(O)C[C@@H](OC(=O)/C(C)=C\C)[C@@H]12 [ANNUOLIDE H]
inhibition (INH) (Triticum aestivum [7]): 82%
